Results taken from ChEMBL document CHEMBL1123840, “Synthesis and evaluation of melphalan-containing N,N-dialkylenkephalin analogues as irreversible antagonists of the delta opioid receptor” (J Med Chem, 1987).
Several values for one entry are separate records, joined by “and”; a condition that tells them apart may be missing. Equal entries are not always repeated. Square brackets hold non-standard residues; d marks the D form. Peptide text beside a SMILES is read from it. * marks the point of attachment. Tyr(Nα,Nα-Bn2) = O=C([C@H](Cc1ccc(O)cc1)N(Cc1ccccc1)Cc1ccccc1)*; Phe(4-N(CH2CH2Cl)2) = N[C@@H](Cc1ccc(N(CCCl)CCCl)cc1)C(=O)O; Tyr(Nα,Nα-allyl2) = C=CCN(CC=C)[C@@H](Cc1ccc(O)cc1)C(=O)*; Aib = CC(C)(N)C(=O)O

What was measured:
[1] = biological target: Kappa-type opioid receptor (Cavia porcellus) (UniProt P41144); experiment: Ratio of IC50 of ethylketazocine (agonist) after 10 min of incubation along with compound (antagonist) and IC50 of agonist in absence of compound for kappa opioid receptor at 1 uM in GPI assay (Exp 1); assay type: functional
Summary of the method: (§1)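 Reversible antagonism was measured in electrically stimulated isolated tissue (MVD or GPI) with the antagonist present. Agonists were morphine (μ), ethylketazocine (κ) and DADLE (δ). The value is the agonist IC50 with antagonist divided by the IC50 without it, i.e. the fold rightward shift of the agonist dose-response curve. Mean ± SEM, n = 3 unless otherwise noted.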

Cavia porcellus [2] = species: Cavia porcellus; experiment: (§2) Reversible opioid agonist activity in the electrically stimulated guinea pig ileum(GPI) at 1 uM concentration (Exp 1); assay type: functional
Cavia porcellus [3] = species: Cavia porcellus; experiment: (§3) Reversible opioid agonist activity in the electrically stimulated guinea pig ileum(GPI) at 1 uM concentration (Exp 2)
[4] = biological target: Delta-type opioid receptor (Mus musculus) (UniProt P32300); experiment: Ratio of IC50 of DADLE (agonist) after 10 min of incubation along with compound (antagonist) and IC50 of agonist in the absence of compound for delta opioid receptor at 1 uM in MVD assay; assay type: functional; summary of the method: as §1
Mus musculus [5] = species: Mus musculus; experiment: Ratio of IC50 of morphine (agonist) expossed to the compound for 10 min and then washed 30 times to Ratio of IC50 of morphine (agonist) prior to exposure to compound; assay type: functional
Summary of the method: (§4)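 Irreversible antagonism was measured in isolated tissue. The tissue was exposed to the compound for 10 min (30 min in some cases), then washed 30 times with fresh buffer to remove non-covalently bound ligand. Agonist IC50 was then redetermined. The ratio is this post-wash IC50 over the agonist IC50 in the same tissue before exposure. Mean ± SEM, n = 3 unless otherwise noted.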

Mus musculus [6] = species: Mus musculus; experiment: (§5) Reversible opioid agonist activity in the electrically stimulated mouse vas deferens(MVD) at 1 uM concentration; assay type: functional
[7] = biological target: Mu-type opioid receptor (Homo sapiens) (UniProt P35372); experiment: Ratio of IC50 of […] (agonist) after 10 min of incubation along with compound (antagonist) and IC50 of agonist in absence of compound for mu opioid receptor at 1 uM in MVD assay; assay type: functional; settings: Mus musculus; summary of the method: as §1
[8] = biological target: Kappa-type opioid receptor (Cavia porcellus) (UniProt P41144); settings: 1 uM
[9] = biological target: Delta-type opioid receptor (Homo sapiens) (UniProt P41143); settings: Cavia porcellus; 1 uM
[10] = biological target: Delta-type opioid receptor (Homo sapiens) (UniProt P41143); settings: Cavia porcellus; 1 uM; remark: listed apart in the source
[11] = biological target: Delta-type opioid receptor (Mus musculus) (UniProt P32300); settings: 10 uM
[12] = biological target: Delta-type opioid receptor (Homo sapiens) (UniProt P41143); settings: Cavia porcellus; 1 uM; remark: listed apart in the source
[13] = biological target: Mu-type opioid receptor (Cavia porcellus) (UniProt P97266); experiment: Ratio of IC50 of […] (agonist) after 10 min of incubation along with compound (antagonist) and IC50 of agonist in absence of compound for mu opioid receptor at 1 uM in GPI assay (Exp 2); assay type: functional; summary of the method: as §1
Cavia porcellus [14] = species: Cavia porcellus; experiment: Reversible opioid antagonist activity in the electrically stimulated guinea pig ileum(GPI). Antagonist activity was evaluated with morphine at 0.02 uM concentration (Exp 2); assay type: functional
Cavia porcellus [15] = species: Cavia porcellus; experiment: as §3; assay type: functional
Mus musculus [16] = species: Mus musculus; experiment: Ratio of IC50 of DADLE (agonist) expossed to the compound for 10 min and then washed 30 times to Ratio of IC50 of morphine (agonist) prior to exposure to compound; assay type: functional; summary of the method: as §4
[17] = biological target: Kappa-type opioid receptor (Cavia porcellus) (UniProt P41144); experiment: Ratio of IC50 of ethylketazocine (agonist) after 10 min of incubation along with compound (antagonist) and IC50 of agonist in absence of compound for Opioid receptor kappa 1 at 1 uM in GPI assay; assay type: functional; summary of the method: as §1
[18] = biological target: T1, Opioid receptors; mu/kappa/delta (Homo sapiens) (UniProt P41145+P41143+P35372); experiment: as §2; assay type: functional, tissue-based; settings: Cavia porcellus, target entry is the homologue from another species
[19] = biological target: T2, Opioid receptor (Mus musculus) (UniProt P42866+P32300+P33534); experiment: Reversible opioid agonist activity in the electrically stimulated mouse vas deferens(MVD) at 10 uM of concentration; assay type: functional
[20] = biological target: Delta-type opioid receptor (Mus musculus) (UniProt P32300); experiment: Ratio of IC50 of DADLE (agonist) after 10 min of incubation along with compound (antagonist) and IC50 of agonist in the absence of compound for Opioid receptor delta 1 at 1 uM in MVD assay; assay type: functional; summary of the method: as §1
[21] = biological target: Delta-type opioid receptor (Mus musculus) (UniProt P32300); experiment: Ratio of IC50 of DADLE (agonist) after 10 min of incubation along with compound (antagonist) and IC50 of agonist in the absence of compound for Opioid receptor delta 1 at 10 uM in MVD assay; assay type: functional; summary of the method: as §1
[22] = biological target: Mu-type opioid receptor (Cavia porcellus) (UniProt P97266); experiment: Ratio of IC50 of […] (agonist) after 10 min of incubation along with compound (antagonist) and IC50 of agonist in absence of compound for Opioid receptor mu 1 at 1 uM in GPI assay; assay type: functional; summary of the method: as §1
[23] = biological target: Mu-type opioid receptor (Mus musculus) (UniProt P42866); experiment: Ratio of IC50 of […] (agonist) after 10 min of incubation along with compound (antagonist) and IC50 of agonist in absence of compound for Opioid receptor mu 1 at 1 uM in MVD assay; assay type: functional; summary of the method: as §1
[24] = biological target: T2, Opioid receptor (Mus musculus); experiment: as §5; assay type: functional
[25] = biological target: T1, Opioid receptors; mu/kappa/delta (Homo sapiens); experiment: as §3; assay type: functional, tissue-based; settings: Cavia porcellus, target entry is the homologue from another species
[26] = biological target: Kappa-type opioid receptor (Cavia porcellus) (UniProt P41144); experiment: Ratio of IC50 of ethylketazocine (agonist) after 10 min of incubation along with compound (antagonist) and IC50 of agonist in absence of compound for kappa opioid receptor at 1 uM in GPI assay; assay type: functional; summary of the method: as §1
[27] = biological target: Mu-type opioid receptor (Cavia porcellus) (UniProt P97266); experiment: Ratio of IC50 of […] (agonist) after 10 min of incubation along with compound (antagonist) and IC50 of agonist in absence of compound for mu opioid receptor at 1 uM in GPI assay; assay type: functional; summary of the method: as §1

Chain of Mu-type opioid receptor (Cavia porcellus) (P97266 whole entry): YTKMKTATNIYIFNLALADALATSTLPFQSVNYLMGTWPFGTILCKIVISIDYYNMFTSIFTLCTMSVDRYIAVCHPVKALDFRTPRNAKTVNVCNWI
Chain of Delta-type opioid receptor (Homo sapiens) (P41143 whole entry): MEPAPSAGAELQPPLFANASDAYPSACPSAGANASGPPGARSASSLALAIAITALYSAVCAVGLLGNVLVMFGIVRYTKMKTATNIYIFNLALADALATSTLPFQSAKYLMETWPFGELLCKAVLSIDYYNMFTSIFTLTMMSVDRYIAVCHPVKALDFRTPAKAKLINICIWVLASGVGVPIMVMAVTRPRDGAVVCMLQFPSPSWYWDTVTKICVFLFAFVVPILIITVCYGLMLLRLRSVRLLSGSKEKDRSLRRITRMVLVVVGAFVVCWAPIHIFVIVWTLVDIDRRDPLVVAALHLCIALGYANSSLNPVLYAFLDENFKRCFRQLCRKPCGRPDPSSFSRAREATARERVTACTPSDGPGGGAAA
Chain of Mu-type opioid receptor (Homo sapiens) (P35372 whole entry): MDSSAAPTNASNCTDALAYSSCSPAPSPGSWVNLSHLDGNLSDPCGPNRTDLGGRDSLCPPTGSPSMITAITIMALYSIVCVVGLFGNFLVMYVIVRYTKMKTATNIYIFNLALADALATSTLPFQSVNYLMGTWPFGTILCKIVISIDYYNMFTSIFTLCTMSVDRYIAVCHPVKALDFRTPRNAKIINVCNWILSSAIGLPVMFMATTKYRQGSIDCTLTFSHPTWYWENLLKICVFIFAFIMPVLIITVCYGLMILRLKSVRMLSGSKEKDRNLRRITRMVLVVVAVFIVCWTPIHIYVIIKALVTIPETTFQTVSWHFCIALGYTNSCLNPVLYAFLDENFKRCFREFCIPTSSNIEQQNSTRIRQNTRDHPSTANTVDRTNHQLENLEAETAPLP
Chain of Delta-type opioid receptor (Mus musculus) (P32300 whole entry): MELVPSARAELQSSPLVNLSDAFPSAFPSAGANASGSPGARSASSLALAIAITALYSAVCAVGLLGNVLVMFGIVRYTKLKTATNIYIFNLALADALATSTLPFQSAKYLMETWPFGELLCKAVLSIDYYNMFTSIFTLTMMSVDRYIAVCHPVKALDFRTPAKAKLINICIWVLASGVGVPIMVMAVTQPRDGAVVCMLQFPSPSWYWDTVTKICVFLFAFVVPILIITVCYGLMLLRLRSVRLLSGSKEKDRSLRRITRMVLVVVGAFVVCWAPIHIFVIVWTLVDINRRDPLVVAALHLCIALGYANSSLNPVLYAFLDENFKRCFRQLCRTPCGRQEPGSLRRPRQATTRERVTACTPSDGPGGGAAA
Chain of Kappa-type opioid receptor (Cavia porcellus) (P41144 whole entry): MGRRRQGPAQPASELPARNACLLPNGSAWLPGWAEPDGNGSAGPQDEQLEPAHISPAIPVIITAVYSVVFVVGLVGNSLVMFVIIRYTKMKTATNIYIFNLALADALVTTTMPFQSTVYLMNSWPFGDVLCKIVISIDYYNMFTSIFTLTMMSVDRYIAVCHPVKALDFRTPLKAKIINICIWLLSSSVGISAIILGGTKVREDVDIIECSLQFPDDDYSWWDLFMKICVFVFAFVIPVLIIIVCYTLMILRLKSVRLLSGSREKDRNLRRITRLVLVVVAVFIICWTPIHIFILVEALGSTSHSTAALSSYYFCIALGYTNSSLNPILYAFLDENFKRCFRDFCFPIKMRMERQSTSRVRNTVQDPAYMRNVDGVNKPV
T1 sequence (P35372 whole entry, looked up): as the sequence (P35372 whole entry) above
T1 sequence (P41143 whole entry, looked up): as the sequence (P41143 whole entry) above
T1 sequence (P41145 whole entry, looked up): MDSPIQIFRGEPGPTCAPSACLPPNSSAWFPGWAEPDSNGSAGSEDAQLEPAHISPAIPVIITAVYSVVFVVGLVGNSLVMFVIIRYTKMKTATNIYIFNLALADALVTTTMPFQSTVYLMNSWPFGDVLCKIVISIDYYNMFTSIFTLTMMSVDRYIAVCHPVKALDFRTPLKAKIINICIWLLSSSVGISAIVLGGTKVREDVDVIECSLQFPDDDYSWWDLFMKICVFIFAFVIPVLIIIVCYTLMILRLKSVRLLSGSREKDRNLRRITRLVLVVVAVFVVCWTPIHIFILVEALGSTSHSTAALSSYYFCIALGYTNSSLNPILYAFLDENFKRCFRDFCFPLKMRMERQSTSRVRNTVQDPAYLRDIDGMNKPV
T2 sequence (P32300 whole entry, looked up): as the sequence (P32300 whole entry) above
T2 sequence (P33534 whole entry, looked up): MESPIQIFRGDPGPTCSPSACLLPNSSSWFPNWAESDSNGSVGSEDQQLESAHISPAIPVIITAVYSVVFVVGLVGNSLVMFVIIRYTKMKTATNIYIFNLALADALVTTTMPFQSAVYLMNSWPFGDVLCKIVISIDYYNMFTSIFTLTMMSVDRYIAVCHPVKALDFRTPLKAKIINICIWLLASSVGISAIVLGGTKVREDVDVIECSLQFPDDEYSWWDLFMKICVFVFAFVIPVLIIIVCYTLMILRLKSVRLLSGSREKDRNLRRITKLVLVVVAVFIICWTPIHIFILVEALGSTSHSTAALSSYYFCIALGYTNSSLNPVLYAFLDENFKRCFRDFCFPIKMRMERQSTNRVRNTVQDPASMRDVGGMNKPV
T2 sequence (P42866 whole entry, looked up): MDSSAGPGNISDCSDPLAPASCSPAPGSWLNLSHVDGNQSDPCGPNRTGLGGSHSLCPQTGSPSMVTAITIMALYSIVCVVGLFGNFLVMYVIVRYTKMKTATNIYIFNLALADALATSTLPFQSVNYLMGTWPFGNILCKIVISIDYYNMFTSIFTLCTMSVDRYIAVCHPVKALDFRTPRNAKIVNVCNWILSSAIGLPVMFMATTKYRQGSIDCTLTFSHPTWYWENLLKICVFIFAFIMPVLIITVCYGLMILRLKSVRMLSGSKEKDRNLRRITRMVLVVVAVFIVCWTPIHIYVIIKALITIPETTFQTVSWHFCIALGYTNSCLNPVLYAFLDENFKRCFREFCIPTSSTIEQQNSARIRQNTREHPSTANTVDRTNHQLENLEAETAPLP
Chain of Mu-type opioid receptor (Mus musculus) (P42866 whole entry): as the sequence (P42866 whole entry, looked up) above

Q: How did the IC50 ratio [1] turn out when CC(C)C[C@H](NC(=O)[C@H](Cc1ccccc1)NC(=O)CNC(=O)CNC(=O)[C@H](Cc1ccc(O)cc1)N(Cc1ccccc1)Cc1ccccc1)C(=O)O ({Tyr(Nα,Nα-Bn2)}-GGFL-OH) was run?
A: The IC50 ratio was 1.

Q: And the inhibition at 1 µM (Cavia porcellus [2])?
A: The inhibition at 1 µM was 1.9%.

Q: And the inhibition at 1 µM (Cavia porcellus [3])?
A: Its inhibition at 1 µM is 2.9%.

Q: And the IC50 ratio [4]?
A: The IC50 ratio was 6.6.

Q: And the IC50 ratio (Mus musculus [5])?
A: The IC50 ratio was 1.

Q: What about the inhibition at 1 µM (Mus musculus [6]) of the same compound?
A: The inhibition at 1 µM was 11.4%.

Q: What about the IC50 ratio [7] of the same compound?
A: The IC50 ratio was 0.6.

Q: And the IC50 ratio [8]?
A: Its IC50 ratio is 1.

Q: And the IC50 ratio [9]?
A: Its IC50 ratio is 0.8.

Q: And the IC50 ratio [10]?
A: Its IC50 ratio is 1.2.

Q: What about the IC50 ratio [11] of the same compound?
A: Its IC50 ratio is 96.9.

Q: What about the IC50 ratio [12] of the same compound?
A: Its IC50 ratio is 2.5.

Q: With CC(C)C[C@H](NC(=O)[C@H](Cc1ccccc1)NC(=O)C(C)(C)NC(=O)C(C)(C)NC(=O)[C@H](Cc1ccc(O)cc1)N(Cc1ccccc1)Cc1ccccc1)C(=O)O ({Tyr(Nα,Nα-Bn2)}-[Aib][Aib]FL-OH) as the compound, how does the IC50 ratio [1] read?
A: Its IC50 ratio is 1.

Q: And the IC50 ratio [13]?
A: The IC50 ratio was 0.7.

Q: What about the IC50 ratio (Cavia porcellus [14]) of the same compound?
A: Its IC50 ratio is 1.3.

Q: What about the IC50 (Cavia porcellus [15]) of the same compound?
A: The IC50 was 300 nM.

Q: And the inhibition at 1 µM (Cavia porcellus [2])?
A: Its inhibition at 1 µM is 68.7%.

Q: What about the IC50 ratio [4] of the same compound?
A: Its IC50 ratio is 5.6.

Q: And the inhibition at 1 µM (Mus musculus [6])?
A: Its inhibition at 1 µM is 25.7%.

Q: What about the IC50 ratio [7] of the same compound?
A: The IC50 ratio was 1.

Q: How did the IC50 ratio (Mus musculus [16]) turn out when C=CCN(CC=C)[C@@H](Cc1ccc(O)cc1)C(=O)NC(C)(C)C(=O)NC(C)(C)C(=O)N[C@@H](Cc1ccccc1)C(=O)N[C@@H](CC(C)C)C(=O)O ({Tyr(Nα,Nα-allyl2)}-[Aib][Aib]FL-OH) was run?
A: Its IC50 ratio is 5.5.

Q: And the IC50 ratio (Mus musculus [5])?
A: The IC50 ratio was 0.8.

Q: And the IC50 ratio [17]?
A: The IC50 ratio was 0.7 and 0.9.

Q: What about the inhibition [18] of the same compound?
A: The inhibition was 16.2%.

Q: And the inhibition [19]?
A: Its inhibition is 15.8%.

Q: What about the IC50 ratio [20] of the same compound?
A: Its IC50 ratio is 15.6.

Q: And the IC50 ratio [21]?
A: Its IC50 ratio is 147.

Q: And the IC50 ratio [22]?
A: Its IC50 ratio is 0.5 and 0.6.

Q: And the IC50 ratio [23]?
A: The IC50 ratio was 0.8.

Q: What about the inhibition [24] of the same compound?
A: Its inhibition is 8.4%.

Q: And the inhibition [25]?
A: The inhibition was 37.8%.

Q: With CC(C)C[C@H](NC(=O)[C@H](Cc1ccc(N(CCCl)CCCl)cc1)NC(=O)C(C)(C)NC(=O)C(C)(C)NC(=O)[C@H](Cc1ccc(O)cc1)N(Cc1ccccc1)Cc1ccccc1)C(=O)O ({Tyr(Nα,Nα-Bn2)}-[Aib][Aib][Phe(4-N(CH2CH2Cl)2)]L-OH) as the compound, how does the IC50 ratio [26] read?
A: The IC50 ratio was 0.2 and 0.3.

Q: And the IC50 ratio [27]?
A: The IC50 ratio was 0.4 and 1.

Q: What about the Inhibition (Cavia porcellus [2]) of the same compound?
A: The Inhibition was 12.5%.

Q: What about the inhibition at 1 µM (Cavia porcellus [2]; Cavia porcellus, Ileum) of the same compound?
A: The inhibition at 1 µM was 9.4%.

Q: What about the IC50 ratio [4] of the same compound?
A: Its IC50 ratio is 1.2.

Q: And the inhibition at 1 µM (Mus musculus [6])?
A: Its inhibition at 1 µM is 22.5%.

Q: What about the IC50 ratio [7] of the same compound?
A: Its IC50 ratio is 1.
